Calls of active or inactive are those of the source. The calls are words filed in the database; no cut-off is given here.
Legend:
Streptococcus mutans [1] = assay: Selectivity index, ratio of growth inhibition IC50 for Streptococcus mutans UA159 to biofilm inhibition IC50 for Streptococcus mutans UA159
[2] = molecular target: T1, Glucosyltransferase-SI (Streptococcus mutans serotype c (strain ATCC 700610 / UA159)) (UniProt P13470); assay: Inhibition of Wild-type Streptococcus mutans UA159 glucosyltransferase C at 50 uM by zymography
T1 sequence (whole entry): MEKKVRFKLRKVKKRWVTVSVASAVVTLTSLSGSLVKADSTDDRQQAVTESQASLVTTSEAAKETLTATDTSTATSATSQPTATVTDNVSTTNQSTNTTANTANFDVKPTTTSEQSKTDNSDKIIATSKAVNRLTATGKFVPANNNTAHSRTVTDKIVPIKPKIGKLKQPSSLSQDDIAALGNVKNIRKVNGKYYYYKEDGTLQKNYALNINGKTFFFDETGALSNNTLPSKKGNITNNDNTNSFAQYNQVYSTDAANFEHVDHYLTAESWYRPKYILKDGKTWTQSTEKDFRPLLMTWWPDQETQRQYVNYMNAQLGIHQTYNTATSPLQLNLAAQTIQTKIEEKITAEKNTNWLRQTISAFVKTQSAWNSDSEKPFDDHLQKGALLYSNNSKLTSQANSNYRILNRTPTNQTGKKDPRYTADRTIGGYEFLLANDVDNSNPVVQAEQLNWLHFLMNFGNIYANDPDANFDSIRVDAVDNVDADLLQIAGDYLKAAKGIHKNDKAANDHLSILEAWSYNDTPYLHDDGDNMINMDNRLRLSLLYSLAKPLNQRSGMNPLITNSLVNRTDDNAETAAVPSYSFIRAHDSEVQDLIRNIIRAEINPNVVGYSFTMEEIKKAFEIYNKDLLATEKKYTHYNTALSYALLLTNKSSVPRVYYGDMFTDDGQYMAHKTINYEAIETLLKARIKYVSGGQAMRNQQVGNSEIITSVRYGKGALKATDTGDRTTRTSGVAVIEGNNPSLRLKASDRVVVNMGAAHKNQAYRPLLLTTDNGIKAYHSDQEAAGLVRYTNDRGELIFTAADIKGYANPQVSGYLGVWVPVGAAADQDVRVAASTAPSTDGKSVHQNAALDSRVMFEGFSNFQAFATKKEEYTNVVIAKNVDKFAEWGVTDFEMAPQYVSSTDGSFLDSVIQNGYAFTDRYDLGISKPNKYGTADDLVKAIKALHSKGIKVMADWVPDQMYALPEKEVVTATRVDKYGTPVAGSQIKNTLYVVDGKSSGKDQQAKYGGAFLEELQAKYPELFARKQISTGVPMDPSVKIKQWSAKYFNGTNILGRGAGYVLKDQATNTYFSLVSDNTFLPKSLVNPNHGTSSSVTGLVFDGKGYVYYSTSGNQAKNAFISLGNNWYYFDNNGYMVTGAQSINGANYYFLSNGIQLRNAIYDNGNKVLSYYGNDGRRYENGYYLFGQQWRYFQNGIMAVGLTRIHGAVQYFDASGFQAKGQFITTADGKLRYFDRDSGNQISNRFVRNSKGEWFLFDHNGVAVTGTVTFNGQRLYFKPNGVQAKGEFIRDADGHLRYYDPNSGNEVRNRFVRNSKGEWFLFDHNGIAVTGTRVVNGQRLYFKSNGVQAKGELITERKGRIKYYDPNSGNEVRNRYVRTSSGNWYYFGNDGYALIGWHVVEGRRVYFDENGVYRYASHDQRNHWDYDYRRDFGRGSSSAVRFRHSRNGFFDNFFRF
How it was run: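 Compound (50 µM) added to overnight S. mutans UA159 wild-type cultures; Gtfs concentrated from supernatants, run on duplicate SDS-PAGE; second gel used for zymogram, glucan band intensity taken as Gtf activity.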

Streptococcus mutans [3] = assay: Inhibition of biofilm formation of Streptococcus mutans UA159 after 16 hrs by crystal violet staining based serial dilution method; type: functional, organism-based; details: Streptococcus mutans, UA159, 16 h
How it was run: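 S. mutans UA159 co-incubated with compound at various concentrations; biofilm quantified by crystal violet protocol, read at OD562.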

For `O=C(/C=C\c1ccc(O)cc1O)c1cccc(O)c1`, which “Ratio IC50” value (Streptococcus mutans [1]) is on record?
Its value is 10.6.

And the inhibition [2]?
Its inhibition is “Active”.

What about the IC50 (Streptococcus mutans [3]) of the same compound?
The IC50 was 44 µM.

Which “Ratio IC50” value (Streptococcus mutans [1]) does the source give for `O=C(/C=C/c1ccc(O)cc1O)c1ccc(O)cc1` here?
The value was 6.6.

And the inhibition [2]?
Its inhibition is “Active”.

And the IC50 (Streptococcus mutans [3])?
Its IC50 is 162 µM.

`O=C(/C=C\c1ccc(O)cc1O)c1ccc(O)cc1` was tested. Which “Ratio IC50” value (Streptococcus mutans [1]) did it give?
The value was 10.1.

What about the inhibition [2] of the same compound?
The inhibition was “Active”.

What about the IC50 (Streptococcus mutans [3]) of the same compound?
The IC50 was 77 µM.

With `O=C(/C=C/c1ccc(O)cc1O)c1cccc(O)c1` (stereo in doubt; 9a) as the compound, how does the inhibition [2] read?
Its inhibition is “Active”.

`O=C(/C=C/c1cc(O)c(O)cc1O)c1ccccc1O` (stereo in doubt; 18c) was tested. Which inhibition [2] did it give?
The inhibition was “Active”.
